The results in this text go back to ChEMBL document CHEMBL4024783, “Alkylated Piperazines and Piperazine-Azole Hybrids as Antifungal Agents” (J Med Chem, 2018).

Structures are written as SMILES. Values after ≈ are worked out from the molar mass of the structure shown.

The test system of series [1] is Candida albicans. Kind of series: Antifungal activity against itraconazole and fluconazole susceptible Candida albicans ATCC MYA-2876 after 48 hrs by broth dilution method. It counts as functional. To be noted: Candida albicans, ATCC MYA-2876, 48 h.
The nature of series [2]: Solubility of the compound in DMSO. Type of series: physicochemical.
The next series concerns Nakaseomyces glabratus. Kind of series: Antifungal activity against Candida glabrata ATCC 2001 after 48 hrs by broth dilution method. Type of series: functional, CBS 138. To be noted: Nakaseomyces glabratus, CBS 138, 48 h. Background: In broth dilution the organism is exposed to a series of concentrations in liquid medium.
Series [3] relates to Candida albicans. Kind of series: Antifungal activity against itraconazole and fluconazole resistant Candida albicans ATCC MYA-1237 after 48 hrs by broth dilution method. The note with it: Candida albicans, ATCC MYA-1237, 48 h. It counts as functional. Summed up:
(§1)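 CLSI M27-A3 broth microdilution with minor modifications. Overnight YPD culture grown at 35 °C, 200 rpm, adjusted to OD600 0.12, diluted in RPMI 1640 buffered to pH 7.0 with 0.165 M MOPS to a final 1–2 × 10^3 CFU/mL. Test compounds at 0.015–31.3 µg/mL, 48 h at 35 °C, DMSO <1.25%. […] Triplicate.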

The subject of another series is Aspergillus terreus. The experiment in a line: Antifungal activity against Aspergillus terreus ATCC MYA-3633 after 48 hrs by broth dilution method. It counts as functional. The note with it: Aspergillus terreus, ATCC MYA-3633, 48 h. The essentials:
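Molds tested per CLSI M38-A2. Spores were harvested from sporulating PDA cultures by filtering through glass wool and counted on a hemocytometer. Serial dilutions (0.03–31.3 µg/mL) were made in RPMI 1640 buffered to pH 7.0 with 0.165 M MOPS, final inoculum 5 × 10^5 CFU/mL.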

In series [4] the test system is Candida albicans. The experiment in a line: Antifungal activity against itraconazole and fluconazole susceptible Candida albicans ATCC MYA-2310 after 48 hrs by broth dilution method. It counts as functional. To be noted: Candida albicans, ATCC MYA-2310, 48 h.
In series [5] the test system is Candida parapsilosis. The experiment in a line: Antifungal activity against Candida parapsilosis ATCC 22019 after 48 hrs by broth dilution method. It counts as functional. The note with it: Lodderomyces parapsilosis, ATCC 22019, 48 h.
Series [6] concerns Candida albicans. The experiment in a line: Antifungal activity against itraconazole and fluconazole resistant Candida albicans ATCC MYA-1003 after 48 hrs by broth dilution method. Type of series: functional. To be noted: Candida albicans, ATCC MYA-1003, 48 h. Summed up: as §1
In series [7] the test system is Aspergillus nidulans. The experiment in a line: Antifungal activity against Aspergillus nidulans ATCC 38163 after 48 hrs by broth dilution method. To be noted: Aspergillus nidulans, ATCC 38163, 48 h. Type of series: functional. Summed up:
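A. nidulans run per CLSI M38-A2. PDA spores were filtered through glass wool and counted by hemocytometer. Test range 0.03–31.3 µg/mL in MOPS-buffered RPMI 1640 (pH 7.0), final 5 × 10^5 CFU/mL.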

Series [8] deals with Candida albicans. The experiment in a line: Antifungal activity against Candida albicans ATCC 10231 after 48 hrs by broth dilution method. Type of series: functional. To be noted: ATCC 10231, 48 h.
For a further series, the system named is Pichia kudriavzevii. The experiment in a line: Antifungal activity against Candida krusei ATCC 6258 after 48 hrs by broth dilution method. Type of series: functional. The note with it: Pichia kudriavzevii, ATCC 6258, 48 h. Summed up: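 Yeasts tested per CLSI M27-A3 with minor changes. An overnight YPD culture (35 °C, 200 rpm) was adjusted to OD600 0.12 and diluted in MOPS-buffered RPMI 1640 (pH 7.0) to a final 1–2 × 10^3 CFU/mL. Compounds 0.015–31.3 µg/mL, DMSO <1.25%.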

The nature of series [9]: Aqueous solubility of the compound. Type of series: physicochemical. To be noted: buffer.
The subject of a further series is Aspergillus flavus. Kind of series: Antifungal activity against Aspergillus flavus ATCC MYA-3631 after 48 hrs by broth dilution method. It counts as functional. To be noted: ATCC MYA-3631, 48 h.
In series [10] the test system is Candida albicans. The experiment in a line: Antifungal activity against Candida albicans ATCC 64124 after 48 hrs by broth dilution method. It counts as functional. The note with it: Candida albicans, ATCC 64124, 48 h. Summed up:
as §1

In series [11] the test system is Candida albicans. Kind of series: Antifungal activity against itraconazole and fluconazole resistant Candida albicans ATCC 90819 after 48 hrs by broth dilution method. The note with it: Candida albicans, ATCC 90819, 48 h. Type of series: functional. The essentials: as §1
The subject of series [12] is Candida albicans. Kind of series: Antifungal activity against Candida albicans ATCC 10231 after 48 hrs in the presence of 10% FBS by broth dilution method. Type of series: functional. To be noted: ATCC 10231, 48 h.
The test system of series [13] is Candida albicans. The experiment in a line: Antibiofilm activity against voriconazole resistant Candida albicans ATCC 64124 sessile cells incubated for 24 hrs by XTT reduction assay. It counts as functional. To be noted: ATCC 64124, 24 h. The essentials: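 Strain B grown overnight in YPD broth at 35 °C, diluted to OD600 0.1 (~10^6 CFU/mL), then grown statically for 24 h at 37 °C to form biofilm. Washed with PBS, then drug in RPMI 1640 at 0.12–62.5 µg/mL for 24 h at 37 °C. Read-out: XTT 0.5 mg/mL with menadione 1 µM, 2 h, A490. SMIC50/SMIC80 are 50%/80% decreases versus drug-free biofilm. Duplicate.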

For series [14], the system named is Candida parapsilosis. The experiment in a line: Antifungal activity against Candida parapsilosis ATCC 22019 after 48 hrs in the presence of 10% FBS by broth dilution method. Type of series: functional. To be noted: Lodderomyces parapsilosis, ATCC 22019, 48 h.
In series [15] the test system is Candida albicans. The experiment in a line: Ratio of MIC80 for voriconazole resistant Candida albicans ATCC 64124 sessile cells to MIC for voriconazole resistant Candida albicans ATCC 64124. It counts as functional.
In series [16] the test system is Aspergillus nidulans. The experiment in a line: Antifungal activity against Aspergillus nidulans ATCC 38163 after 48 hrs in the presence of 10% FBS by broth dilution method. Type of series: functional. To be noted: ATCC 38163, 48 h.

What is called MIC is the lowest concentration that inhibits growth of the organism. Turning to `CCCCCCCCCCCCCN1CCN(CC(O)(Cn2cncn2)c2ccc(F)cc2F)CC1` (stereo not drawn), the MIC against Candida albicans [1] was 3.9 µM (≈ 1.97 µg/mL); against Nakaseomyces glabratus, 1.9 µM (≈ 0.961 µg/mL); against Candida albicans [3], 7.7 µM (≈ 3.89 µg/mL); against Aspergillus terreus, 1.9 µM (≈ 0.961 µg/mL); against Candida albicans [4], 7.7 µM (≈ 3.89 µg/mL); against Candida parapsilosis [5], under 0.47 µM. The MIC in the series with Candida albicans [6] was found to be 7.7 µM (≈ 3.89 µg/mL); in the series with Aspergillus nidulans [7] it was 1.9 µM (≈ 0.961 µg/mL); against Candida albicans [8], 3.9 µM (≈ 1.97 µg/mL); against Pichia kudriavzevii, 1.9 µM (≈ 0.961 µg/mL); with Aspergillus flavus it was 1.9 µM (≈ 0.961 µg/mL); with Candida albicans [10], 15.4 µM (≈ 7.79 µg/mL). Besides, 3.9 µM (≈ 1.97 µg/mL) was the least that counted as inhibitory against Candida albicans [11] (MIC). The solubility entry in [2] and in series [9] was “Soluble” throughout.
With `CCCCCCCCCCCCCN1CCNCC1`, the MIC came to 7.2 µM (≈ 1.93 µg/mL) in the series on Candida albicans [1]; 1.8 µM (≈ 0.483 µg/mL) in the series on Nakaseomyces glabratus; 7.2 µM (≈ 1.93 µg/mL) in the series on Candida albicans [3]; 7.2 µM (≈ 1.93 µg/mL) in the series with Aspergillus terreus; 7.2 µM (≈ 1.93 µg/mL) against Candida albicans [4]; 7.2 µM (≈ 1.93 µg/mL) against Candida parapsilosis [5]. For the same molecule, the MIC was found to be 7.2 µM (≈ 1.93 µg/mL) with Candida albicans [6]; 3.6 µM (≈ 0.967 µg/mL) against Aspergillus nidulans [7]; 3.6 µM (≈ 0.967 µg/mL) against Candida albicans [8]; 3.6 µM (≈ 0.967 µg/mL) in the series with Pichia kudriavzevii; 7.2 µM (≈ 1.93 µg/mL) with Aspergillus flavus; 3.6 µM (≈ 0.967 µg/mL) with Candida albicans [10]. This molecule also registered an MIC in the series with Candida albicans [11] of 3.6 µM (≈ 0.967 µg/mL). Besides, the solubility result in [2] and in series [9] was “Soluble” in each case.
Consider `C[C@@H]1[C@H](O)[C@@H](C)/C=C/C=C/C=C/C=C/C=C/C=C/C=C/[C@H](O[C@@H]2O[C@H](C)[C@@H](O)[C@H](N)[C@@H]2O)C[C@@H]2O[C@](O)(C[C@@H](O)C[C@@H](O)[C@H](O)CC[C@@H](O)C[C@@H](O)CC(=O)O[C@H]1C)C[C@H](O)[C@H]2C(=O)O` [AMPHOTERICIN B], for which the figures for the MIC with Candida albicans [12] and against Candida albicans [11] were 7.8 µg/mL and 1.1 µM (≈ 1.02 µg/mL), respectively.
Consider `CCCCCCCCCCN1CCN(CC(O)(Cn2cncn2)c2ccc(Cl)cc2Cl)CC1` (stereo not drawn), for which the solubility result in [2] and in [9] was “Soluble” throughout. The MIC against Nakaseomyces glabratus turned out to be 2 µM (≈ 0.993 µg/mL); against Aspergillus terreus, 7.9 µM (≈ 3.92 µg/mL); in the series with Candida parapsilosis [5], 0.48 µM (≈ 0.238 µg/mL); in the series with Candida albicans [12], 1.95 µg/mL; in the series on Aspergillus nidulans [7], 7.9 µM (≈ 3.92 µg/mL); in the series on Candida albicans [8] it was 3.9 µM (≈ 1.94 µg/mL). For the same molecule, the MIC in the series with Pichia kudriavzevii amounted to 3.9 µM (≈ 1.94 µg/mL); with Aspergillus flavus, 7.9 µM (≈ 3.92 µg/mL); with Candida albicans [11], 7.9 µM (≈ 3.92 µg/mL); in the series with Candida parapsilosis [14], 0.24 µg/mL; with Aspergillus nidulans [16], 3.9 µg/mL. Further, in the series with Candida albicans [13], the MIC50 is 15.6 µg/mL (≈ 31.4 µM). In addition, the MIC80 against Candida albicans [13] was 31.3 µg/mL (≈ 63 µM). In the series with Candida albicans [15], the Ratio is listed as 1 - 2.
